From PubChem BioAssay
PDI inh = PDI (human) enzyme inhibition; P07237; PDI insulin aggregation turbidity, A650, 90 min; inhibition, % at 10 µM; 350,000 compounds, 0.052% hits;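 active = mean inhibition across replicates of 30% or more, whatever share of single replicates reach that level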
FN deposit inh = fibronectin deposition inhibition; 350,000 compounds, 0.086% hits; inhibition, % at 12.6 µM; AH1F fibroblasts, Alexa488-fibronectin deposition fluorescence, overnight;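 active = mean inhibition across replicates of 30% or more, regardless of how many single replicates reach that level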;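 also: positive control wells lacked labelled fibronectin entirely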
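Material: AH1F fibroblast monolayer depositing Alexa488-labelled fibronectin into matrix | Input: 10000 AH1F cells/well | Medium: DMEM plus 2% serum, read in PBS | Reagent: Alexa488-fibronectin, 24 nM final in well | Compound dosing: One dose per compound, pinned | Schedule: 1 h adhesion, overnight exposure | Measured by: Fluorescence at 485 nm excitation, 525 nm emission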
S100A4 inh HTS = S100A4-myosin IIA interaction inhibition; P26447; S100A4/TAMRA-MyoIIA peptide fluorescence polarization; inhibition, % at 10.7 µM; 360,000 compounds, 0.14% hits; AID 652163;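 active = mean inhibition of at least 70% across replicates, with every replicate also reaching that level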
Target sequence (P26447 whole entry, looked up): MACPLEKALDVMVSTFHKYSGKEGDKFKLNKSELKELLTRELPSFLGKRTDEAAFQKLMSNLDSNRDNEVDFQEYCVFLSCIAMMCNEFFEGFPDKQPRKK
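assay system = human S100A4 monomer with TAMRA-labelled myosin IIA peptide | also added = labelled myosin peptide probe, 5 nM | incubation = 5 min between mix addition and reading | control set = DMSO and TFP controls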
RAD54 branch = blocks human RAD54 Holliday junction branch migration; FAM/BHQ fluorescence; AID 602329; Q92698; inhibition, % at 10.4 µM; 360,000 compounds, 0.14% hits;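 active = mean normalized replicate activity at least 40 and at least half of replicates scoring 40 or more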;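 also: 0% = median of neutral control wells and 100% = median of positive control wells; inhibitors cause a drop in the FAM fluorescence signal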
ERp5 inh = ERp5 (human) disulfide isomerase inhibition; ERp5 insulin aggregation, absorbance 650 nm, 90 min; inhibition, % at 9.99 µM; 350,000 compounds, 0.05% hits; AID 651711;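 active = mean replicate inhibition above about 25%, with every replicate also reaching it, limit read from the data, passing the limit was not always enough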
Target sequence (Q15084 whole entry, looked up): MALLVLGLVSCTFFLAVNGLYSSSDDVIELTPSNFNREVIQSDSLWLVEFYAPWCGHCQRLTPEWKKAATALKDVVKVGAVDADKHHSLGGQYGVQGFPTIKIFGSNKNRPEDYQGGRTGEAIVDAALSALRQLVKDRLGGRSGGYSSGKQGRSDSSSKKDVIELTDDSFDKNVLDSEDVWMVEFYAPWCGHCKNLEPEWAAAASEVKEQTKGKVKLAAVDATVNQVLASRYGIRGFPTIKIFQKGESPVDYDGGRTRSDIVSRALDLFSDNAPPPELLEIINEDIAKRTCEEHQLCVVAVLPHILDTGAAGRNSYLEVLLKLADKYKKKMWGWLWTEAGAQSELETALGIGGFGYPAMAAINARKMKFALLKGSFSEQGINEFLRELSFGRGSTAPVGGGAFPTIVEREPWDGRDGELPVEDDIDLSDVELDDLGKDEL
PglD DTNB = PglD (C. jejuni) enzyme inhibition; 360,000 compounds, 0.098% hits; inhibition, % at 12.5 µM; purified PglD enzyme, DTNB colorimetric CoA detection; in the data active = inhibition above about 16%, passing the limit was not always enough
* marks the source's active call; other numbers are inactive results. Shown are actives, neighbours in structure and some others; about 0.44% of the full set was active somewhere.

How did CNC[C@@H]1Oc2ncccc2C(=O)N(C)C[C@@H]1C do in these assays?
FN deposit inh: -7

What do the screens show for `CC(C)NC(=O)N(C)C[C@@H]1Oc2ccc(N(C)C)cc2C(=O)N(C)C[C@H]1C`?
FN deposit inh: 8

What do the screens show for `CC(C)Oc1ccccc1/C=N/NC(=O)c1ccc(F)cc1`?
PDI inh: -10; FN deposit inh: 6; RAD54 branch: 2; PglD DTNB: 1

What do the screens show for `CS(=O)(=O)Nc1ccc2c(c1)[C@@H]1C[C@H](CC(=O)O)O[C@@H](CO)[C@@H]1O2`?
FN deposit inh: -5; S100A4 inh HTS: -24; ERp5 inh: -6

How did COc1ccc(S(=O)(=O)N(C)C[C@H]2Oc3ncc(-c4ccncc4)cc3C(=O)N([C@@H](C)CO)C[C@H]2C)cc1 do in these assays?
FN deposit inh: 2; S100A4 inh HTS: 90*; RAD54 branch: 14; ERp5 inh: 0; PglD DTNB: 1

How did CCOC(=O)c1cc(-c2ccc(/C=N\n3cnnc3)o2)ccc1Cl do in these assays?
PDI inh: 0; RAD54 branch: -13; PglD DTNB: 25*

How did C[C@@H]1CN([C@@H](C)CO)C(=O)c2cccc(NC(=O)NC3CCCCC3)c2O[C@H]1CN(C)Cc1ccc(C(F)(F)F)cc1 do in these assays?
FN deposit inh: 3; S100A4 inh HTS: -49; RAD54 branch: 2; ERp5 inh: -1; PglD DTNB: -1

How did C[C@H]1CN([C@@H](C)CO)C(=O)c2cccc(NC(=O)c3nc4ccccc4s3)c2O[C@@H]1CN(C)C(=O)Nc1ccc(C(F)(F)F)cc1 do in these assays?
S100A4 inh HTS: 5; RAD54 branch: -7; ERp5 inh: 27*; PglD DTNB: -3

What do the screens show for `CNC[C@H]1Oc2ccc(NC(=O)Nc3cccc4ccccc34)cc2C(=O)N([C@@H](C)CO)C[C@@H]1C`?
S100A4 inh HTS: -6; RAD54 branch: -14; ERp5 inh: -4; PglD DTNB: -1

How did C[C@H]1CCCCO[C@H](CN(C)C(=O)C2CCCCC2)[C@@H](C)CN([C@@H](C)CO)C(=O)c2cc(NC(=O)Cc3ccccc3)ccc2O1 do in these assays?
S100A4 inh HTS: 7; RAD54 branch: 5; ERp5 inh: -7; PglD DTNB: -1

Results for N#Cc1ccc(-c2ccc([C@@H]3[C@@H](CO)N4C(=O)CN(C(=O)C5CC5)C[C@H]34)cc2)cc1 ?
S100A4 inh HTS: 83*; ERp5 inh: 2

Results for O=C1C(Cl)=C(Nc2ccc3cn[nH]c3c2)C(=O)c2ccccc21 ?
PDI inh: 13; FN deposit inh: 71*; S100A4 inh HTS: 1; RAD54 branch: 0; ERp5 inh: 3; PglD DTNB: 3

Results for O=C(N/C(=C/c1ccc(Br)cc1)C(=O)N1CCCC1)c1cccs1 ?
PDI inh: 4; FN deposit inh: -4; S100A4 inh HTS: 2; ERp5 inh: 1

What do the screens show for `CCCCCCCCCCCCCCCC[N+](C)(C)CC`?
PDI inh: 13; FN deposit inh: 16; S100A4 inh HTS: 3; RAD54 branch: 51*; ERp5 inh: 12; PglD DTNB: 2

Results for O=C(C[C@H]1CC[C@@H](NC(=O)CCN2CCCCC2)[C@H](CO)O1)Nc1ccccc1 ?
S100A4 inh HTS: -6; ERp5 inh: 0

What do the screens show for `Cc1cccc(/C=C2/Sc3ccc(C(=O)NCCCN4CCOCC4)cc3NC2=O)c1`?
PDI inh: 8; FN deposit inh: 2; S100A4 inh HTS: -2; RAD54 branch: -4; ERp5 inh: -9; PglD DTNB: 4

What do the screens show for `CCS(=O)(=O)Nc1ccc2c(c1)C(=O)N(C)[C@H]1CC[C@H](CC(=O)OC)O[C@@H]1CO2`?
FN deposit inh: 3; S100A4 inh HTS: -2; ERp5 inh: -1

How did C[C@@H]1CN([C@@H](C)CO)C(=O)c2cc(-c3cccc(C#N)c3)cnc2O[C@@H]1CN(C)Cc1cncnc1 do in these assays?
FN deposit inh: -2; S100A4 inh HTS: 6; RAD54 branch: 10; ERp5 inh: 2; PglD DTNB: -1

What do the screens show for `Cc1ccc2nc3n(c(=O)c2c1)-c1ncccc1C(=O)NC3Cc1ccc(O)cc1` (stereo unspecified)?
PDI inh: 37*; FN deposit inh: 0; S100A4 inh HTS: -2; RAD54 branch: -7; ERp5 inh: -6; PglD DTNB: -1

What do the screens show for `CCN(CC)c1ccc(C(=O)N/N=C/c2ccccc2OC(F)F)cc1`?
PDI inh: 6; FN deposit inh: 41*; S100A4 inh HTS: 3; ERp5 inh: 0

Results for Cc1noc(C)c1NC(=O)N(C)C[C@@H]1OCCCC[C@@H](C)Oc2ccc(NC(=O)NC(C)C)cc2C(=O)N([C@@H](C)CO)C[C@H]1C ?
S100A4 inh HTS: -20; RAD54 branch: 4; ERp5 inh: -3; PglD DTNB: 1

Results for CN(N=Cc1ccc([N+](=O)[O-])cc1)c1ccccn1 ?
PDI inh: -8; FN deposit inh: 22; S100A4 inh HTS: 84*; RAD54 branch: -31; ERp5 inh: 14; PglD DTNB: 5

What do the screens show for `N#Cc1ccc(-c2ccc3c(c2)[C@@H]2[C@@H](CCN2S(=O)(=O)c2cccc(F)c2)[C@H](CO)N3)cc1`?
FN deposit inh: 31*; S100A4 inh HTS: 1; RAD54 branch: 12; ERp5 inh: 3; PglD DTNB: 0

What do the screens show for `C[C@H]1CN([C@@H](C)CO)C(=O)c2cc(NC(=O)CCC(F)(F)F)ccc2O[C@@H]1CN(C)S(=O)(=O)c1cn(C)cn1`?
S100A4 inh HTS: 98*; RAD54 branch: -4; ERp5 inh: -3; PglD DTNB: 0

Results for COc1cc(NS(=O)(=O)c2ccc(C)cc2)c2ncccc2c1 ?
PDI inh: 6

What do the screens show for `O=C(CCC(=O)NNC(=O)COc1ccc(Br)cc1Br)NCc1ccccc1`?
PDI inh: 8; FN deposit inh: -10; S100A4 inh HTS: 4; ERp5 inh: 0

How did C[C@@H]1CCCCO[C@H](CN(C)C(=O)CCCN(C)C)[C@@H](C)CN([C@H](C)CO)C(=O)c2cc(NS(C)(=O)=O)ccc2O1 do in these assays?
S100A4 inh HTS: -25; RAD54 branch: -5; ERp5 inh: 0; PglD DTNB: 1

What do the screens show for `C[C@H](CO)N1C[C@H](C)[C@@H](CN(C)C(=O)Nc2ccc3c(c2)OCO3)Oc2ccc(NC(=O)c3ccncc3)cc2CC1=O`?
S100A4 inh HTS: -10; RAD54 branch: 2; ERp5 inh: 2; PglD DTNB: 0

Results for Cc1cccc(-c2oc3ccc(-c4ccc5c(c4)OCO5)cc3c2-c2ccc(OC3CCCCO3)cc2)c1 (stereo unspecified) ?
PDI inh: 1; FN deposit inh: -20; S100A4 inh HTS: 107*; RAD54 branch: -8; ERp5 inh: -1; PglD DTNB: -1
